Measured values collected from several papers.
Lines come from different studies, so protocols differ.
LNPEP: Leucyl-cystinyl aminopeptidase (LNPEP, Homo sapiens, UniProt Q9UIQ6)
CYP3A4: Cytochrome P450 3A4 (CYP3A4, Homo sapiens, UniProt P08684)
SLCO1B1: Solute carrier organic anion transporter family member 1B1 (SLCO1B1, Homo sapiens, UniProt Q9Y6L6)
MMP13: Collagenase 3 (MMP13, Homo sapiens, UniProt P45452)
Cruzipain: Cruzipain (Trypanosoma cruzi, UniProt P25779)

target	test	system	conditions	IC50 [µM]	Compound
LNPEP	enzyme activity, inhibitor, fluorescence	–	–	12.1	O=S(=O)(Nc1cccc(-c2nnn[nH]2)c1)c1ccc(F)c(F)c1
Polynucleotide kinase (pseT, Enterobacteria phage T4, UniProt P06855)	enzyme activity, inhibitor	–	–	> 100	CC/C=C\C/C=C\C/C=C\C/C=C\C/C=C\CCCC(=O)O
Insulin receptor (INSR, Homo sapiens, UniProt P06213)	enzyme activity, inhibitor, radiometric	–	–	1.14	CCn1ncc2c1-c1cnc(N)c(c1)O[C@H](C)c1cc(F)ccc1-c1nn(C)nc1C2
CYP3A4	enzyme activity, inhibitor, luciferase	–	–	66.1	Nc1nc(N)c2nc(CNc3cccc4ccccc34)cnc2n1
SLCO1B1	transporter uptake, inhibitor, fluorescence	CHO	30 min, pH 7.4	8.1	CCOC(=O)Nc1ccc2c(c1)N(C(=O)CCN1CCOCC1)c1ccccc1S2
Protein polybromo-1, bromodomain (PBRM1, Homo sapiens, UniProt Q86U86)	cell-free assay, TR-FRET	–	–	1.1	Cc1ncsc1-c1ccc(CNC(=O)[C@@H]2C[C@H](O)CN2C(=O)[C@@H](NC(=O)C2(F)CC2)C(C)(C)C)c(OCCc2ccc(CN3CCN(c4cc(-c5ccccc5O)nnc4N)CC3)cc2)c1
Aldehyde dehydrogenase, mitochondrial (ALDH2, Homo sapiens, UniProt P05091)	enzyme activity, inhibitor, absorbance	–	–	> 160	O=C1Nc2ccccc2C1=O
Coagulation factor XII, trypsin-like site (F12, Homo sapiens, UniProt P00748)	enzyme activity, inhibitor, fluorescence	–	–	> 10	CCOc1ccc(C[C@@H](N)C(=O)N[C@@H](Cc2ccccc2)C(=O)NC2CCN(C(=N)N)CC2)cc1
CYP3A4	enzyme activity, inhibitor	–	–	1.6	Fc1ccc(Nc2c(-c3ccccn3)nc3ccc(C4CC4)cn23)cc1
MMP13	enzyme activity, inhibitor, FRET	–	–	0.016	Cc1noc(-c2cc3cc(-c4nc(C(N)=O)[nH]c4C)ccc3[nH]2)n1
E3 ubiquitin-protein ligase Mdm2 (MDM2, Homo sapiens, UniProt Q00987)	protein-protein interaction, inhibitor	–	–	13	c1ccc(/C(=N\Nc2nc3ccccc3s2)c2ccccn2)cc1
Potassium voltage-gated channel subfamily A member 3 (Kcna3, Mus musculus, UniProt P16390)	ion current, inhibitor, patch clamp	–	–	0.139	O=c1ccc2c(OCCCCOc3cccc(O)c3)c3ccoc3cc2o1
Cruzipain	enzyme activity, inhibitor	–	–	7	O=C(CNC(=O)c1ccccc1)OC(C(=O)Nc1cc(C(F)(F)F)ccc1Cl)c1ccccc1 (centres unmarked)
MMP13	enzyme activity, inhibitor, FRET	–	–	0.0023	Cc1noc(-c2cc3cc(-c4nc(C(=O)NCc5ccccc5)[nH]c4C)ccc3[nH]2)n1
Tyrosine-protein kinase JAK1 (JAK1, Homo sapiens, UniProt P23458)	enzyme activity, inhibitor, ADP detection	–	–	0.5	CCC1CN(C(=O)NCC(F)(F)F)CC1NCc1ccc(C)nc1-c1cnc2[nH]ccc2c1 (centres unmarked)
LNPEP	enzyme activity, inhibitor, fluorescence	–	–	0.4	O=S(=O)(Nc1cccc(-c2nnn[nH]2)c1)c1ccc(Cl)c2nonc12
Dual serine/threonine and tyrosine protein kinase (DSTYK, Homo sapiens, UniProt Q6XUX3)	enzyme activity, inhibitor, radiometric	–	–	> 10	CN(C)CC#Cc1ccc2[nH]c3c(c2c1)-c1nc(N)ncc1CCC3
LNPEP	enzyme activity, inhibitor, fluorescence	–	–	5.5	O=S(=O)(Nc1cccc(-c2nnn[nH]2)c1)c1ccc(Br)cc1F
SLCO1B1	transporter uptake, inhibitor, fluorescence	CHO	30 min, pH 7.4	34.5	O=C(COc1ccc(Cl)cc1)N1CCN(Cc2ccc3c(c2)OCO3)CC1
LNPEP	enzyme activity, inhibitor, fluorescence	–	–	7.5	O=S(=O)(Nc1cccc(-c2nnn[nH]2)c1)c1ccc(C(F)(F)F)c(F)c1
Cruzipain	enzyme activity, inhibitor	–	–	14	CC(C)C(NC(=O)c1ccco1)C(=O)NCC(c1ccco1)N1CCCCC1 (centres unmarked)
SLCO1B1	transporter uptake, inhibitor, fluorescence	CHO	30 min, pH 7.4	> 100	Cc1ncc([N+](=O)[O-])n1CCO
MMP13	enzyme activity, inhibitor, FRET	–	–	0.00021	Cc1noc(-c2cc3cc(-c4cc(C(=O)NCc5ccc(C(=O)O)cc5)nn4C)ccc3[nH]2)n1
